According to ChEMBL document CHEMBL1629690, “Development of hexadecyloxypropyl tenofovir (CMX157) for treatment of infection caused by wild-type and nucleoside/nucleotide-resistant HIV” (Antimicrob Agents Chemother, 2010):

What follows are molecules tested on Human immunodeficiency virus 1 (assay: Antiviral activity against HIV1 isolate 217 harboring reverse transcriptase D67N/K70E/M184V mutant gene by phenosense assay). Conditions: Human immunodeficiency virus 1, isolate 217.
Assay type: functional, organism-based
Procedure, shortened: (§1)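 PhenoSense HIV recombinant virus assay: patient-derived HIV-1 with major NRTI resistance mutations tested against increasing drug concentrations to give inhibition curves. EC50 is the concentration giving 50% inhibition. Fold change is the test recombinant EC50 divided by the EC50 of a drug-sensitive wild-type reference virus. Panel of 30 NRTI-resistant isolates plus two wild-type viruses.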

SMILES	EC50 [nM]
Cc1cn([C@H]2C[C@H](N=[N+]=[N-])[C@@H](CO)O2)c(=O)[nH]c1=O [ZIDOVUDINE]	4

The molecules below were run on Human immunodeficiency virus 1 (assay: Antiviral activity against HIV1 isolate 063 harboring reverse transcriptase M41L/D67N/K70R/M184V/L210W/T215Y/K219E mutant gene by phenosense assay relative to wild type). Conditions: not given.
Assay type: functional
Procedure, shortened: (§2)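 Recombinant-virus PhenoSense HIV assay run on a panel of 30 NRTI-resistant HIV-1 mutants and two wild-type viruses. Each virus is tested across increasing drug concentrations to give an inhibition curve and EC50. Fold change is the test recombinant EC50 divided by the EC50 of the drug-sensitive wild-type reference virus.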

SMILES	fold change (FC)
Cc1cn([C@H]2C[C@H](N=[N+]=[N-])[C@@H](CO)O2)c(=O)[nH]c1=O [ZIDOVUDINE]	59

These molecules were tested on Human immunodeficiency virus 1 (assay: Antiviral activity against HIV1 isolate 066 harboring reverse transcriptase 184V mutant gene by phenosense assay relative to wild type). Conditions: not given.
Assay type: functional
Procedure, shortened: as §2

SMILES	fold change (FC)
Cc1cn([C@H]2C[C@H](N=[N+]=[N-])[C@@H](CO)O2)c(=O)[nH]c1=O [ZIDOVUDINE]	0.63

These molecules were tested on Human immunodeficiency virus 1 (assay: Antiviral activity against HIV1 isolate 069 harboring reverse transcriptase D67E/T69SSG/V75M/M184V/L210W/T215Y mutant gene by phenosense assay relative to wild type). Conditions: not given.
Assay type: functional
Procedure, shortened: as §2

SMILES	fold change (FC)
Cc1cn([C@H]2C[C@H](N=[N+]=[N-])[C@@H](CO)O2)c(=O)[nH]c1=O [ZIDOVUDINE]	320

The molecules below were run on Human immunodeficiency virus 1 (assay: Antiviral activity against HIV1 isolate 070 harboring reverse transcriptase 65R/S68G mutant gene by phenosense assay relative to wild type). Conditions: not given.
Assay type: functional
Procedure, shortened: as §2

SMILES	fold change (FC)
Cc1cn([C@H]2C[C@H](N=[N+]=[N-])[C@@H](CO)O2)c(=O)[nH]c1=O [ZIDOVUDINE]	0.44

Each molecule was assayed on Human immunodeficiency virus 1 (assay: Antiviral activity against HIV1 isolate 071 harboring reverse transcriptase 65R/S68N/184V mutant gene by phenosense assay relative to wild type). Conditions: not given.
Assay type: functional
Procedure, shortened: as §2

SMILES	fold change (FC)
Cc1cn([C@H]2C[C@H](N=[N+]=[N-])[C@@H](CO)O2)c(=O)[nH]c1=O [ZIDOVUDINE]	0.41

These molecules were tested on Human immunodeficiency virus 1 (assay: Antiviral activity against HIV1 isolate 162 harboring reverse transcriptase A62V/V75I/F77L/Y115F/F116Y/Q151M/M184V mutant gene by phenosense assay relative to wild type). Conditions: not given.
Assay type: functional
Procedure, shortened: as §2

SMILES	fold change (FC)
Cc1cn([C@H]2C[C@H](N=[N+]=[N-])[C@@H](CO)O2)c(=O)[nH]c1=O [ZIDOVUDINE]	150

These molecules were tested on Human immunodeficiency virus 1 (assay: Antiviral activity against HIV1 isolate 180 harboring reverse transcriptase K65R mutant gene obtained as site-directed mutant of NL4-3 by phenosense assay relative to wild type). Conditions: not given.
Assay type: functional
Procedure, shortened: as §2

SMILES	fold change (FC)
Cc1cn([C@H]2C[C@H](N=[N+]=[N-])[C@@H](CO)O2)c(=O)[nH]c1=O [ZIDOVUDINE]	0.51

What follows are molecules tested on Human immunodeficiency virus 1 (assay: Antiviral activity against HIV1 isolate 192 harboring reverse transcriptase M41L/T215Y mutant gene by phenosense assay relative to wild type). Conditions: not given.
Assay type: functional
Procedure, shortened: as §2

SMILES	fold change (FC)
Cc1cn([C@H]2C[C@H](N=[N+]=[N-])[C@@H](CO)O2)c(=O)[nH]c1=O [ZIDOVUDINE]	20

Each molecule was assayed on Human immunodeficiency virus 1 (assay: Antiviral activity against HIV1 isolate 194 harboring reverse transcriptase M41L/T215Y/M184V mutant gene by phenosense assay relative to wild type). Conditions: not given.
Assay type: functional
Procedure, shortened: as §2

SMILES	fold change (FC)
Cc1cn([C@H]2C[C@H](N=[N+]=[N-])[C@@H](CO)O2)c(=O)[nH]c1=O [ZIDOVUDINE]	6.5

These molecules were tested on Human immunodeficiency virus 1 (assay: Antiviral activity against HIV1 isolate 201 harboring reverse transcriptase M41L/L210W/T215Y mutant gene by phenosense assay relative to wild type). Conditions: not given.
Assay type: functional
Procedure, shortened: as §1

SMILES	fold change (FC)
Cc1cn([C@H]2C[C@H](N=[N+]=[N-])[C@@H](CO)O2)c(=O)[nH]c1=O [ZIDOVUDINE]	98

Each molecule was assayed on Human immunodeficiency virus 1 (assay: Antiviral activity against HIV1 isolate 203 harboring reverse transcriptase M41L/L210W/T215Y/M184V mutant gene by phenosense assay relative to wild type). Conditions: not given.
Assay type: functional
Procedure, shortened: as §1

SMILES	fold change (FC)
Cc1cn([C@H]2C[C@H](N=[N+]=[N-])[C@@H](CO)O2)c(=O)[nH]c1=O [ZIDOVUDINE]	3.2

Each molecule was assayed on Human immunodeficiency virus 1 (assay: Antiviral activity against HIV1 isolate 204 harboring reverse transcriptase M41L/L210W/T215Y/M184V mutant gene by phenosense assay relative to wild type). Conditions: not given.
Assay type: functional
Procedure, shortened: as §1

SMILES	fold change (FC)
Cc1cn([C@H]2C[C@H](N=[N+]=[N-])[C@@H](CO)O2)c(=O)[nH]c1=O [ZIDOVUDINE]	3.9

Each molecule was assayed on Human immunodeficiency virus 1 (assay: Antiviral activity against HIV1 isolate 206 harboring reverse transcriptase D67N/K70R mutant gene by phenosense assay relative to wild type). Conditions: not given.
Assay type: functional
Procedure, shortened: as §1

SMILES	fold change (FC)
Cc1cn([C@H]2C[C@H](N=[N+]=[N-])[C@@H](CO)O2)c(=O)[nH]c1=O [ZIDOVUDINE]	28

These molecules were tested on Human immunodeficiency virus 1 (assay: Antiviral activity against HIV1 isolate 211 harboring reverse transcriptase D67N/K70R/T215F/K219E/M184V mutant gene by phenosense assay relative to wild type). Conditions: not given.
Assay type: functional
Procedure, shortened: as §1

SMILES	fold change (FC)
Cc1cn([C@H]2C[C@H](N=[N+]=[N-])[C@@H](CO)O2)c(=O)[nH]c1=O [ZIDOVUDINE]	7

Each molecule was assayed on Human immunodeficiency virus 1 (assay: Antiviral activity against HIV1 isolate 212 harboring reverse transcriptase L210W/T215Y mutant gene by phenosense assay relative to wild type). Conditions: not given.
Assay type: functional
Procedure, shortened: as §1

SMILES	fold change (FC)
Cc1cn([C@H]2C[C@H](N=[N+]=[N-])[C@@H](CO)O2)c(=O)[nH]c1=O [ZIDOVUDINE]	7.6

These molecules were tested on Human immunodeficiency virus 1 (assay: Antiviral activity against HIV1 isolate 217 harboring reverse transcriptase D67N/K70E/M184V mutant gene by phenosense assay relative to wild type). Conditions: not given.
Assay type: functional
Procedure, shortened: as §1

SMILES	fold change (FC)
Cc1cn([C@H]2C[C@H](N=[N+]=[N-])[C@@H](CO)O2)c(=O)[nH]c1=O [ZIDOVUDINE]	0.15

What follows are molecules tested on Human immunodeficiency virus 1 (assay: Antiviral activity against HIV1 isolate 220 harboring reverse transcriptase K70E/M184V mutant gene by phenosense assay relative to wild type). Conditions: not given.
Assay type: functional
Procedure, shortened: as §1

SMILES	fold change (FC)
Cc1cn([C@H]2C[C@H](N=[N+]=[N-])[C@@H](CO)O2)c(=O)[nH]c1=O [ZIDOVUDINE]	0.13
